Assay results as given in ChEMBL document CHEMBL1156681, “Synthesis, anti-bacterial, anti-asthmatic and anti-diabetic activities of novel N-substituted-2-(4-phenylethynyl-phenyl)-1H-benzimidazoles and N-substituted 2[4-(4,4-dimethyl-thiochroman-6-yl-ethynyl)-phenyl)-1H-benzimidazoles” (2008).
≈ marks a conversion by molar mass, not a printed value. Calls of active or inactive are those of the source. The calls are words filed in the database; no cut-off is given here.

What was measured:
Salmonella typhimurium [1] = assay: Antibacterial activity against Salmonella Typhimurium at 1 ug/ml after 48 hrs by tube dilution method; type: functional, organism-based; settings: Salmonella enterica subsp. enterica serovar Typhimurium
Outline: (§1)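 Compounds dissolved in DMSO and tested by tube dilution at […]. Tubes were incubated at 37 °C for 48 h. Growth was scored against the DMSO control as poor, medium or confluent (no inhibition). MIC was taken from the dilution series. Cephalexin served as the reference antibacterial and DMSO as the solvent control.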

Salmonella typhimurium [2] = assay: Antibacterial activity against Salmonella Typhimurium after 48 hrs by tube dilution method; type: functional, Salmonella enterica subsp. enterica serovar Typhimurium; settings: Salmonella enterica; outline: as §1
[3] = target: Phosphodiesterase 4 (Homo sapiens) (UniProt P27815+Q08499+Q07343+Q08493); assay: Inhibition of human PDE4 at 1 uM after 20 mins; type: protein assay
Salmonella typhimurium [4] = assay: Antibacterial activity against Salmonella Typhimurium at 200 ug/ml after 48 hrs by tube dilution method; type: functional, organism-based; settings: Salmonella enterica subsp. enterica serovar Typhimurium; outline: as §1
Staphylococcus aureus [5] = assay: Antibacterial activity against Staphylococcus aureus at 500 ug/ml after 48 hrs by tube dilution method; type: functional, organism-based; outline: as §1
Staphylococcus aureus [6] = assay: Antibacterial activity against Staphylococcus aureus at 200 ug/ml after 48 hrs by tube dilution method; type: functional, organism-based; outline: as §1
Staphylococcus aureus [7] = assay: Antibacterial activity against Staphylococcus aureus at 0.1 ug/ml after 48 hrs by tube dilution method; type: functional, organism-based; outline: as §1
Staphylococcus aureus [8] = assay: Antibacterial activity against Staphylococcus aureus after 48 hrs by tube dilution method; type: functional; outline: as §1
[9] = target: Dipeptidyl peptidase 4 (Homo sapiens) (UniProt P27487); assay: Inhibition of human recombinant DPP4 at 0.3 uM after 30 mins relative to control
Dipeptidyl peptidase 4 (Homo sapiens), sequence (P27487 whole entry, looked up): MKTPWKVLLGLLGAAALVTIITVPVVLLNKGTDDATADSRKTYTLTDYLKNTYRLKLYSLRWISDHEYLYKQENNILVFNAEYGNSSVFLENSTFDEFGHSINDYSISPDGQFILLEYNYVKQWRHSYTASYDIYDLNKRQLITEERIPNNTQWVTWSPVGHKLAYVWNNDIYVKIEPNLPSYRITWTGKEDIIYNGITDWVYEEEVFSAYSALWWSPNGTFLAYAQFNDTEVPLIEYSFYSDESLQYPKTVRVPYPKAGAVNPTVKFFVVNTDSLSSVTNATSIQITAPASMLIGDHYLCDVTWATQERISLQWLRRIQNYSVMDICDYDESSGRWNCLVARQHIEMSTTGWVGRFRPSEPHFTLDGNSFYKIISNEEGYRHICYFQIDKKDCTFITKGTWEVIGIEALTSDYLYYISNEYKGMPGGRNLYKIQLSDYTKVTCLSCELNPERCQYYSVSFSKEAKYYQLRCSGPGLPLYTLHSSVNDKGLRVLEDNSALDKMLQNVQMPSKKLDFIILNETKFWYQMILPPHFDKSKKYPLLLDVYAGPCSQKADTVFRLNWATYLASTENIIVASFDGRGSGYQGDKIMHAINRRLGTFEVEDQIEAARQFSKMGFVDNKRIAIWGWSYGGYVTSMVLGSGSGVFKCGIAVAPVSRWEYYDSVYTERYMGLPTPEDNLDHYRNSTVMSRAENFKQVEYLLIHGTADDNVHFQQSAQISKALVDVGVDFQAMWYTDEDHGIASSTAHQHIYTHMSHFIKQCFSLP
Outline: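 Recombinant human DPP-IV (10 ng) was run in 25 mM Tris pH 7.4, 140 mM NaCl, 10 mM KCl and 1% BSA with Gly-Pro-AMC substrate. Compounds in DMSO were added, and AMC release was followed kinetically at 30 °C for 30 min (ex 380 / em 460 nm). Percent inhibition was calculated against the solvent-only control.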

Salmonella typhimurium [10] = assay: Antibacterial activity against Salmonella Typhimurium at 0.1 ug/ml after 48 hrs by tube dilution method; type: functional, organism-based; settings: Salmonella enterica subsp. enterica serovar Typhimurium; outline: as §1
[11] = target: T1, Tyrosine-protein phosphatase non-receptor type 1 (Homo sapiens) (UniProt P18031); assay: Inhibition of human recombinant PTP1B at 30 uM after 30 mins relative to control
T1 sequence (whole entry): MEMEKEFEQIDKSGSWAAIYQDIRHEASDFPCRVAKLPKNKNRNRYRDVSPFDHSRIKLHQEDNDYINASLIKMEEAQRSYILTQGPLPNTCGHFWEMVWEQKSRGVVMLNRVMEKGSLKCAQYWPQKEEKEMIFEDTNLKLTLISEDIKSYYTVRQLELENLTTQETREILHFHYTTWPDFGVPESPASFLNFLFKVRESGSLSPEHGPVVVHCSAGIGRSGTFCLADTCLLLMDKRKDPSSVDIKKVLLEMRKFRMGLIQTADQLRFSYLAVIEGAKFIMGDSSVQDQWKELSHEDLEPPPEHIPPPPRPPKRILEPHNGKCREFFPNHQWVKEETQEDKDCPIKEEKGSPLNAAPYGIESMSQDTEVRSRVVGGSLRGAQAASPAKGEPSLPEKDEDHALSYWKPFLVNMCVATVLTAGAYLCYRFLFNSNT
Outline: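 In-house human recombinant PTP-1B (~35 ng) was assayed with p-nitrophenyl phosphate in 25 mM Hepes, 3 mM DTT and 1 mM EDTA, pH 7.4, with DMSO at ≤1%. Absorbance at 405 nm was monitored continuously at 30 °C for 30 min, then NaOH was added and 405 nm read again. Activity was expressed as % of control, and % inhibition as 100 minus activity.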

Salmonella typhimurium [12] = assay: Antibacterial activity against Salmonella Typhimurium at 500 ug/ml after 48 hrs by tube dilution method; type: functional, organism-based; settings: Salmonella enterica subsp. enterica serovar Typhimurium; outline: as §1
Salmonella typhimurium [13] = assay: Antibacterial activity against Salmonella Typhimurium at 10 ug/ml after 48 hrs by tube dilution method; type: functional, organism-based; settings: Salmonella enterica subsp. enterica serovar Typhimurium; outline: as §1
Staphylococcus aureus [14] = assay: Antibacterial activity against Staphylococcus aureus at 10 ug/ml after 48 hrs by tube dilution method; type: functional, organism-based; outline: as §1
Staphylococcus aureus [15] = assay: Antibacterial activity against Staphylococcus aureus at 1 ug/ml after 48 hrs by tube dilution method; type: functional, organism-based; outline: as §1
Staphylococcus aureus [16] = assay: Antibacterial activity against Staphylococcus aureus at 100 ug/ml after 48 hrs by tube dilution method; type: functional, organism-based; outline: as §1

| Structure (SMILES) | MIC (Salmonella typhimurium [2]) | inhibition [3] | MIC (Staphylococcus aureus [8]) | inhibition [9] | inhibition [11] | Activity (Salmonella typhimurium [1]) | Activity (Salmonella typhimurium [4]) | Activity (Staphylococcus aureus [5]) | Activity (Staphylococcus aureus [6]) | Activity (Staphylococcus aureus [7]) | Activity (Salmonella typhimurium [10]) | Activity (Salmonella typhimurium [12]) | Activity (Salmonella typhimurium [13]) | Activity (Staphylococcus aureus [14]) | Activity (Staphylococcus aureus [15]) | Activity (Staphylococcus aureus [16]) |
| --- | --- | --- | --- | --- | --- | --- | --- | --- | --- | --- | --- | --- | --- | --- | --- | --- |
| CCOC(=O)n1c(-c2ccc(C#Cc3ccc4c(c3)C(C)(C)CCS4)cc2)nc2ccccc21 | 500 µg/mL (≈ 1070 µM) | 16.9% | 500 µg/mL (≈ 1070 µM) | 7% | 0% | inactive | – | Active | – | inactive | inactive | Active | inactive | inactive | inactive | – |
| Cc1ccc(S(=O)(=O)n2c(-c3ccc(C#Cc4ccccc4)cc3)nc3ccccc32)cc1 | 200 µg/mL (≈ 446 µM) | 22.6% | 200 µg/mL (≈ 446 µM) | 0% | 0% | inactive | Active | Active | Active | inactive | inactive | Active | inactive | – | inactive | – |
| CCn1c(-c2ccc(C#Cc3ccc4c(c3)C(C)(C)CCS4)cc2)nc2ccccc21 | 200 µg/mL (≈ 473 µM) | 15.8% | 200 µg/mL (≈ 473 µM) | 0% | 0% | inactive | Active | Active | Active | inactive | inactive | Active | inactive | inactive | inactive | – |
| C(#Cc1ccc(-c2nc3ccccc3[nH]2)cc1)c1ccccc1 | 200 µg/mL (≈ 679 µM) | 3.4% | 200 µg/mL (≈ 679 µM) | 0% | 1.64% | inactive | Active | Active | Active | inactive | inactive | Active | inactive | inactive | inactive | – |
| O=S(=O)(n1c(-c2ccc(C#Cc3ccccc3)cc2)nc2ccccc21)C(F)(F)F | 500 µg/mL (≈ 1170 µM) | 16.9% | 500 µg/mL (≈ 1170 µM) | 0% | 0% | inactive | – | Active | – | inactive | inactive | Active | inactive | inactive | inactive | inactive |
| CCCCOC(=O)n1c(-c2ccc(C#Cc3ccc4c(c3)C(C)(C)CCS4)cc2)nc2ccccc21 | 500 µg/mL (≈ 1010 µM) | 21% | 500 µg/mL (≈ 1010 µM) | 0% | 1.94% | inactive | – | Active | – | inactive | inactive | Active | – | – | inactive | – |
| CC1(C)CCSc2ccc(C#Cc3ccc(-c4nc5ccccc5n4S(=O)(=O)C(F)(F)F)cc3)cc21 | 200 µg/mL (≈ 380 µM) | 22.6% | 500 µg/mL (≈ 949 µM) | 9% | 0.52% | inactive | Active | Active | – | inactive | inactive | Active | inactive | inactive | inactive | – |
| CCCCn1c(-c2ccc(C#Cc3ccccc3)cc2)nc2ccccc21 | 500 µg/mL (≈ 1430 µM) | 19.4% | 500 µg/mL (≈ 1430 µM) | 3% | 0% | inactive | – | Active | – | inactive | inactive | Active | – | – | inactive | – |
| CCCn1c(-c2ccc(C#Cc3ccccc3)cc2)nc2ccccc21 | 500 µg/mL (≈ 1490 µM) | 8.91% | 500 µg/mL (≈ 1490 µM) | 0% | 0% | inactive | – | Active | – | inactive | inactive | Active | – | inactive | inactive | – |
| Cn1c(-c2ccc(C#Cc3ccc4c(c3)C(C)(C)CCS4)cc2)nc2ccccc21 | 200 µg/mL (≈ 490 µM) | 18.2% | 200 µg/mL (≈ 490 µM) | 0% | 0% | inactive | Active | Active | Active | inactive | inactive | Active | – | – | inactive | – |
| CCCn1c(-c2ccc(C#Cc3ccc4c(c3)C(C)(C)CCS4)cc2)nc2ccccc21 | 500 µg/mL (≈ 1150 µM) | 17.3% | 500 µg/mL (≈ 1150 µM) | 0% | 7.38% | inactive | – | Active | – | inactive | inactive | Active | inactive | inactive | inactive | – |

The remaining compounds from weak to strong by MIC (Salmonella typhimurium [2]), led by results:

| MIC (Salmonella typhimurium [2]) | inhibition [3] | MIC (Staphylococcus aureus [8]) | inhibition [9] | inhibition [11] | Structure (SMILES) | Activity (Salmonella typhimurium [1]) | Activity (Salmonella typhimurium [4]) | Activity (Staphylococcus aureus [5]) | Activity (Staphylococcus aureus [6]) | Activity (Staphylococcus aureus [7]) | Activity (Salmonella typhimurium [10]) | Activity (Salmonella typhimurium [12]) | Activity (Salmonella typhimurium [13]) | Activity (Staphylococcus aureus [14]) | Activity (Staphylococcus aureus [15]) | Activity (Staphylococcus aureus [16]) |
| --- | --- | --- | --- | --- | --- | --- | --- | --- | --- | --- | --- | --- | --- | --- | --- | --- |
| 500 µg/mL (≈ 1360 µM) | 16.5% | 500 µg/mL (≈ 1360 µM) | 0% | 27.7% | CCOC(=O)n1c(-c2ccc(C#Cc3ccccc3)cc2)nc2ccccc21 | inactive | – | Active | – | inactive | inactive | Active | – | – | inactive | – |
| 500 µg/mL (≈ 1420 µM) | 18.2% | 500 µg/mL (≈ 1420 µM) | 0% | 29% | COC(=O)n1c(-c2ccc(C#Cc3ccccc3)cc2)nc2ccccc21 | inactive | – | Active | – | inactive | inactive | Active | inactive | – | inactive | – |
| 200 µg/mL (≈ 444 µM) | 19.9% | 200 µg/mL (≈ 444 µM) | 5% | 0.15% | CCCCn1c(-c2ccc(C#Cc3ccc4c(c3)C(C)(C)CCS4)cc2)nc2ccccc21 | inactive | Active | Active | Active | inactive | inactive | Active | – | – | – | – |
| 200 µg/mL (≈ 507 µM) | 0% | 200 µg/mL (≈ 507 µM) | 0% | 2.42% | CC1(C)CCSc2ccc(C#Cc3ccc(-c4nc5ccccc5[nH]4)cc3)cc21 | inactive | Active | Active | Active | inactive | inactive | Active | – | – | inactive | – |
| 200 µg/mL (≈ 649 µM) | 22.3% | 500 µg/mL (≈ 1620 µM) | 9% | 8.42% | Cn1c(-c2ccc(C#Cc3ccccc3)cc2)nc2ccccc21 | inactive | Active | Active | – | inactive | inactive | Active | inactive | inactive | inactive | – |
| 200 µg/mL (≈ 442 µM) | 17.9% | 200 µg/mL (≈ 442 µM) | 5% | 0.97% | COC(=O)n1c(-c2ccc(C#Cc3ccc4c(c3)C(C)(C)CCS4)cc2)nc2ccccc21 | inactive | Active | Active | Active | inactive | inactive | Active | – | – | inactive | – |
